Assay results taken from ChEMBL document CHEMBL3045703, “Synthesis and insect antifeedant activity of plumbagin derivatives with the amino acid moiety” (2009).

Columns and labels:
Format in all cases: functional
Achaea janata [1] = test: Toxicity in third instar larvae of Achaea janata assessed as mortality at 4 ug/insect measured after 4 to 28 days by topical bioassay
Spodoptera litura [2] = test: Toxicity in third-instar larvae of tobacco caterpillar Spodoptera litura assessed as mortality at 4 ug/insect measured after 4 to 28 days by topical bioassay
Spodoptera litura [3] = test: Antifeedant activity against third-instar larvae of tobacco caterpillar Spodoptera litura in compound treated fresh castor leaves assessed as consumption at 28 +/- 2 degC, relative humidity 65 +/- 5 measured after 6 to 24 hr
Outline: (§1)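 No-choice leaf-disk test on castor leaf discs; control discs got solvent only. Prestarved third instar larvae reared on fresh castor leaves at 28 ± 2 °C, RH 65 ± 5, 16:8 light/dark. Consumed area tracked at 6, 12 and 24 h and measured with a leaf area meter. Antifeedant index = (C − T)/(C + T) × 100. 10 sets per concentration, each test run in triplicate; mean ± SD.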

Achaea janata [4] = test: Antifeedant activity against third instar larvae of Achaea janata in compound treated fresh castor leaves assessed as consumption at 28 +/- 2 degC, relative humidity 65 +/- 5 measured after 6 to 24 hr; outline: as §1
Achaea janata [5] = test: Toxicity in third instar larvae of Achaea janata assessed as mortality at 1 ug/insect measured after 4 to 28 days by topical bioassay
Spodoptera litura [6] = test: Toxicity in third-instar larvae of tobacco caterpillar Spodoptera litura assessed as mortality at 1 ug/insect measured after 4 to 28 days by topical bioassay
Achaea janata [7] = test: Antifeedant activity against third instar larvae of Achaea janata in compound treated fresh castor leaves assessed as consumption at 0.1% measured after 6 to 24 hr; outline: as §1
Spodoptera litura [8] = test: Antifeedant activity against third-instar larvae of tobacco caterpillar Spodoptera litura in compound treated fresh castor leaves assessed as consumption at 0.1% measured after 6 to 24 hr; outline: as §1

Row | SMILES | mortality (Achaea janata [1]) | mortality (Spodoptera litura [2]) | Antifeedant EC50 (leaf-consumption) (Spodoptera litura [3]) | antifeedant EC50 (Achaea janata [4]) | mortality (Achaea janata [5]) | mortality (Spodoptera litura [6]) | Activity (Achaea janata [7]) | Activity (Spodoptera litura [8])
1 | COc1cccc2c1C(=O)C(NCCOC(=O)[C@H](CC(C)C)NC(C)=O)=C(C)C2=O | <20% | 74.2% | 466.28 microg/cm2 | >500 microg/cm2 | – | – | – | –
2 | COc1cccc2c1C(=O)C(NCCOC(=O)[C@H](Cc1ccccc1)NC(C)=O)=C(C)C2=O | 23.4% | <20% | 105.93 microg/cm2 | 51.96 microg/cm2 | – | – | – | –
3 | COc1cccc2c1C(=O)C(NCCOC(=O)[C@@H](NC(C)=O)C(C)C)=C(C)C2=O | 32.6% | 84.5% | >500 microg/cm2 | 104.59 microg/cm2 | – | – | – | –
4 | COc1cccc2c1C(=O)C(NCCOC(=O)[C@H](Cc1ccc(O)cc1)NC(C)=O)=C(C)C2=O | 24.6% | <20% | 461 microg/cm2 | 199.45 microg/cm2 | – | – | – | –
5 | COc1cccc2c1C(=O)C(NCCOC(=O)CCCNC(C)=O)=C(C)C2=O | <20% | <20% | 247.59 microg/cm2 | >500 microg/cm2 | – | – | – | –
6 | COc1cccc2c1C(=O)C(NCCOC(=O)c1ccc(NC(C)=O)cc1)=C(C)C2=O | <20% | 63.8% | 117.25 microg/cm2 | 268.88 microg/cm2 | – | – | – | –
7 | COc1cccc2c1C(=O)C(NCCOC(=O)CNC(C)=O)=C(C)C2=O | 100% | <20% | 36.87 microg/cm2 | 69.51 microg/cm2 | – | – | – | –
8 | COc1cccc2c1C(=O)C(NCCOC(=O)[C@H](C)NC(C)=O)=C(C)C2=O | <20% | <20% | >500 microg/cm2 | 340.63 microg/cm2 | – | – | – | –
9 | COc1cccc2c1C(=O)C(NCCOC(=O)[C@H](CS)NC(C)=O)=C(C)C2=O | <20% | 100% | >500 microg/cm2 | >500 microg/cm2 | – | – | – | –
10 | COc1cccc2c1C(=O)C(NCCOC(=O)[C@H](CCSC)NC(C)=O)=C(C)C2=O | 100% | <20% | 48.47 microg/cm2 | 37.37 microg/cm2 | – | – | – | –
11 | CC[C@H](C)[C@H](NC(C)=O)C(=O)OCCNC1=C(C)C(=O)c2cccc(OC)c2C1=O | <20% | <20% | >500 microg/cm2 | 292 microg/cm2 | – | – | – | –
12 | C/C=C(\C)C(=O)O[C@H]1C[C@@H](OC(C)=O)[C@@]2(C(=O)OC)CO[C@H]3[C@@H](O)[C@@](C)([C@]45O[C@@]4(C)[C@@H]4C[C@H]5O[C@@H]5OC=C[C@@]54O)[C@H]4[C@]1(CO[C@]4(O)C(=O)OC)[C@@H]32 [AZADIRACHTIN A] | – | – | – | – | 93.6% | 84% | – | –
13 | CC1=CC(=O)c2c(O)cccc2C1=O [PLUMBAGIN] | <20% | <20% | – | – | – | – | 35.69% | 26%
